Legend:
[1] = target: T1, Proteasome Macropain subunit MB1 (Homo sapiens, UniProt P28074); experiment: Inhibition of human 20S constitutive proteasome beta-5 using Suc-LLVY-AMC as substrate after 60 mins by fluorescence assay
T1 sequence (P28074 whole entry): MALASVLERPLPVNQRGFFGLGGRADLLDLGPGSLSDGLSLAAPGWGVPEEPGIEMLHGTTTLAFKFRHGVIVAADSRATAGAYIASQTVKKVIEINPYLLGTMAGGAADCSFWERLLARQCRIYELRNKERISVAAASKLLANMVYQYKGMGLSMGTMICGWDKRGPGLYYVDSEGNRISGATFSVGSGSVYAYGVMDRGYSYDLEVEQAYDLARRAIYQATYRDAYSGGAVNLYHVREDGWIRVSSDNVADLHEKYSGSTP
Method in brief: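 Inhibitors preincubated 60 min at ambient temperature with shaking, final concentrations 0.1 nM–400 µM. Fluorogenic substrate at final 100 µM. Duplicates, three repetitions. IC50 obtained from a Hill-equation fit of % residual activity against log concentration.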

[2] = species: Homo sapiens; experiment: Selectivity ratio of IC50 for human 20S constitutive proteasome beta-5 to IC50 for human 20S constitutive proteasome beta-2
[3] = Stability in pH 6.5 PBS buffer at 1 mM after 12 hrs by HPLC analysis; type: physicochemical; conditions: read-out: Stability
Method in brief: (§1)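 Compound in DMSO added to 1x PBS adjusted with HCl/NaOH to pH 6.5, 7.4 or 8.0, giving about 1 mM final. Sulfonyl fluoride hydrolysis followed by analytical HPLC over 12 h. Peak measured right after buffer addition set as 0 h reference. Reported as residual % of intact R-SO2F.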

[4] = Stability in pH 7.4 PBS buffer at 1 mM after 1 hr by HPLC analysis; type: physicochemical; conditions: read-out: Stability; method in brief: as §1
[5] = Stability in pH 7.4 PBS buffer at 1 mM after 6 hrs by HPLC analysis; type: physicochemical; conditions: read-out: Stability; method in brief: as §1
[6] = Stability in pH 8 PBS buffer at 1 mM after 2 hrs by HPLC analysis; type: physicochemical; conditions: read-out: Stability; method in brief: as §1
[7] = target: T2, Proteasome subunit beta type-10 (Homo sapiens, UniProt P40306); experiment: Inhibition of human 20S immunoproteasome beta-2 using Bz-VGR-AMC as substrate after 60 mins by fluorescence assay
T2 sequence (P40306 whole entry): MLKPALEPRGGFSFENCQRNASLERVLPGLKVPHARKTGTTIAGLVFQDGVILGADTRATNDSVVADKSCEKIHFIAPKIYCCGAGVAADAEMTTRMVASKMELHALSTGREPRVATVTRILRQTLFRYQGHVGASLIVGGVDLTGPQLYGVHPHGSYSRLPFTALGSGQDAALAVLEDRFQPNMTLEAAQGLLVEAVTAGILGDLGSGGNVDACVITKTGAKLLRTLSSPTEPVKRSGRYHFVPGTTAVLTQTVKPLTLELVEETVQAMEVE
Method in brief: (§2)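 Purified 20S proteasome (final 2.5 nM) in kit assay buffer. Inhibitors preincubated 60 min at ambient temperature with shaking, final concentrations 0.1 nM–400 µM. Fluorogenic substrate at final 100 µM. Fluorescence (ex 360 nm, em 460 nm) read kinetically for 2 h at 25 °C. Duplicates, three repetitions. IC50 obtained from a Hill-equation fit of % residual activity against log concentration.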

[8] = target: T3, Proteasome subunit beta type-8 (Homo sapiens, UniProt P28062); experiment: Inhibition of human 20S immunoproteasome beta-5 using Suc-LLVY-AMC as substrate after 60 mins by fluorescence assay; method in brief: as §2
T3 sequence (P28062 whole entry): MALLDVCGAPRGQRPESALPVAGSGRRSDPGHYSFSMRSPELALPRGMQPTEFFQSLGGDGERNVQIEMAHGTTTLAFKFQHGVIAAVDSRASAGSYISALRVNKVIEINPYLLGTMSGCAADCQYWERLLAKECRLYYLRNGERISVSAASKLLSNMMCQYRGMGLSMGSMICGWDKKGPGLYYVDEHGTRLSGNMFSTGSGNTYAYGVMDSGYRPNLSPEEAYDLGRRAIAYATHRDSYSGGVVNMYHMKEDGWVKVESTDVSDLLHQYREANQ

[9] = species: Homo sapiens; experiment: Selectivity ratio of IC50 for human 20S immunoproteasome beta-5 to IC50 for human 20S immunoproteasome beta-2

Structure (SMILES) | IC50 [1] | Ratio IC50 [2] | remaining at 12 h, 1000 µM [3] | remaining at 1 h, 1000 µM [4] | remaining at 6 h, 1000 µM [5] | remaining at 2 h, 1000 µM [6] | IC50 [7] | IC50 [8] | Ratio IC50 [9]
CC(=O)N[C@@H](Cc1ccccc1)C(=O)N[C@@H](CC(C)C)C(=O)N[C@@H](CC(C)C)C(=O)N[C@@H](CCCCN)CS(=O)(=O)F | > 100 µM | 300 | 75% | 90% | ≥ 50% | 50% |  |  | 
CC(=O)N[C@@H](Cc1ccccc1)C(=O)N[C@@H](CC(C)C)C(=O)N[C@@H](CC(C)C)C(=O)N[C@@H](Cc1ccc(CN)cc1)CS(=O)(=O)F | 18 µM | 150 | 75% | 90% | ≥ 50% | 50% | 0.395 µM | 17.2 µM | 44
CC(C)C[C@H](NC(=O)[C@H](CC(C)C)NC(=O)[C@@H](N)Cc1ccccc1)C(=O)N[C@@H](Cc1ccc(N)cc1)CS(=O)(=O)F | 0.95 µM | 4.3 | 75% | 90% | ≥ 50% | 50% | 0.2 µM | 0.45 µM | 2.3
CC(C)C[C@H](NC(=O)[C@H](Cc1ccccc1)N=[N+]=[N-])C(=O)N[C@@H](CC(C)C)C(=O)N[C@@H](CCCNC(=N)N)CS(=O)(=O)F | 39 µM | 110 | 75% | 90% | ≥ 50% | 50% |  |  | 
CC(=O)N[C@@H](Cc1ccccc1)C(=O)N[C@@H](CC(C)C)C(=O)N[C@@H](CC(C)C)C(=O)N[C@@H](CCCNC(=N)N)CS(=O)(=O)F | 69 µM | 70 | 75% | 90% | ≥ 50% | 50% |  |  | 
CC(C)C[C@H](NC(=O)[C@H](CC(C)C)NC(=O)[C@@H](N)Cc1ccccc1)C(=O)N[C@@H](Cc1ccc(CN)cc1)CS(=O)(=O)F | 125 µM | 900 | 75% | 90% | ≥ 50% | 50% | 0.36 µM | 137 µM | 380
CC(C)C[C@H](NC(=O)[C@H](Cc1ccccc1)N=[N+]=[N-])C(=O)N[C@@H](CC(C)C)C(=O)N[C@@H](CCCCN)CS(=O)(=O)F | 67 µM | 96 | 75% | 90% | ≥ 50% | 50% |  |  | 
CC(C)C[C@H](NC(=O)[C@H](CC(C)C)NC(=O)[C@H](Cc1ccccc1)NC(=O)OC(C)(C)C)C(=O)N[C@@H](CCCNC(=N)N)CS(=O)(=O)F | 27.8 µM | 40 | 75% | 90% | ≥ 50% | 50% |  |  | 
CC(C)C[C@H](NC(=O)[C@H](CC(C)C)NC(=O)[C@@H](N)Cc1ccccc1)C(=O)N[C@@H](CCCNC(=N)N)CS(=O)(=O)F | 140 µM | 560 | 75% | 90% | ≥ 50% | 50% | 0.21 µM | > 100 µM | > 1000
CC(C)C[C@H](NC(=O)[C@H](Cc1ccccc1)N=[N+]=[N-])C(=O)N[C@@H](CC(C)C)C(=O)N[C@@H](Cc1ccc(CN)cc1)CS(=O)(=O)F | 8.9 µM | 66 | 75% | 90% | ≥ 50% | 50% | 0.13 µM | 3.1 µM | 24
CC(C)C[C@H](NC(=O)[C@H](CC(C)C)NC(=O)[C@H](Cc1ccccc1)NC(=O)OCc1ccccc1)C(=O)N[C@@H](CCCNC(=N)N)CS(=O)(=O)F | 6.7 µM | 45 | 75% | 90% | ≥ 50% | 50% | 0.4 µM | 6.7 µM | 17
CC(C)C[C@H](NC(=O)[C@H](CC(C)C)NC(=O)[C@@H](N)Cc1ccccc1)C(=O)N[C@@H](CCCCN)CS(=O)(=O)F | > 100 µM | > 1000 | 75% | 90% | ≥ 50% | 50% | 0.3 µM | > 100 µM | > 1000
CC(C)C[C@H](NC(=O)OCc1ccccc1)C(=O)N[C@@H](CC(C)C)C(=O)N[C@@H](CC(C)C)C(=O)N[C@@H](CCCNC(=N)N)CS(=O)(=O)F | 10 µM | 50 | 75% | 90% | ≥ 50% | 50% | 1.11 µM | 14 µM | 13
CC(C)C[C@H](NC(=O)[C@H](Cc1ccccc1)N=[N+]=[N-])C(=O)N[C@@H](CC(C)C)C(=O)N[C@H](/C=C/S(C)(=O)=O)Cc1ccc(CN)cc1 |  |  |  |  |  |  | 0.0275 µM | 1.8 µM | 
CC(=O)N[C@@H](Cc1ccccc1)C(=O)N[C@@H](CC(C)C)C(=O)N[C@@H](CC(C)C)C(=O)N[C@@H](Cc1ccc(N)cc1)CS(=O)(=O)F | 0.21 µM | 0.1 | 75% | 90% | ≥ 50% | 50% |  |  | 
CC(C)C[C@H](NC(=O)[C@H](Cc1ccccc1)N=[N+]=[N-])C(=O)N[C@@H](CC(C)C)C(=O)N[C@@H](Cc1ccc(N)cc1)CS(=O)(=O)F |  |  | 75% | 90% | ≥ 50% | 50% |  |  | 
